According to ChEMBL document CHEMBL1135437, “Novel, non-acylguanidine-type Na(+)/H(+) exchanger inhibitors: synthesis and pharmacology of 5-tetrahydroquinolinylidene aminoguanidine derivatives” (J Med Chem, 2002):

Legend:
Rattus norvegicus [1] = assay: In vivo inhibitory effect on the myocardial infarct size of ischemia-reperfusion injury model of rat. Administered intravenously 5 min before occlusion.; type: functional, Myocardium
Outline: (§1)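 Male Wistar rats (11–12 weeks), anesthetized; left coronary artery occluded 1 h, then reperfused 24 h. Dose 0.1 or 0.3 mg/kg iv, 5 min before occlusion. Area at risk stained with 1% Evans blue; six left-ventricle slices stained with 1% TTC, 37 °C, 10 min. Infarct size expressed as % of area at risk by weight. n = 5–7.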

[2] = in vitro inhibition against NHE to inhibit the acid induced swelling in human platelets by 50%; type: functional
Outline: (§2)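 Platelet-rich plasma from forearm-vein blood of normal adult men, adjusted to 10 × 10^4/µL. Compound in DMSO added 3 min before sodium propionate buffer (135 mM, pH 6.7, 37 °C), final DMSO 1%. Light transmission at 550 nm recorded; maximum upstroke velocity in the first minute used. 100% inhibition defined by vehicle vs HOE-642 (10^-5 M). IC50 = 50% inhibition of swelling; triplicate experiments.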

Rattus norvegicus [3] = assay: In vivo inhibitory effect on the Myocardial Infarct size of Ischemia-Reperfusion Injury model of rat. Administered intravenously […].; type: functional, Myocardium; settings: in the assay text read “5 min before” for “2 hr before”
Rattus norvegicus [4] = assay: In vivo inhibitory effect on the Myocardial Infarct size of Ischemia-Reperfusion Injury model of rat. Administered intravenously 5 min before occlusion.; type: functional, Myocardium; outline: as §1
[5] = In vitro inhibition of acid induced swelling in rat platelets by 50% as a measure of NHE inhibition; type: functional
Outline: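 Platelet-rich plasma from male Wistar rats (13–15 weeks), diluted in saline to 40 × 10^4/µL. Compound in DMSO added 3 min before sodium propionate buffer (135 mM, pH 6.7, 37 °C), final DMSO 1%. Swelling read as the change in 550 nm light transmission 1 min later, corrected with platelet-poor plasma. 100% inhibition defined by vehicle vs HOE-642 (10^-5 M). IC50 from triplicate experiments.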

Rattus norvegicus [6] = assay: In vivo inhibitory effect on the myocardial infarct size of ischemia-reperfusion injury model of rat administered intravenously 5 min before occlusion; type: functional, Myocardium; outline: as §1
[7] = In vitro inhibition against Na+/H+ exchanger(NHE) by measuring its ability to inhibit the acid induced swelling in human platelets by 50%; type: functional; outline: as §2

SMILES | IC50 [2] [nM] | Inhibition [5] [%] | further results
Cc1ccnc2c1/C(=N/N=C(N)N)CC(c1ccccn1)C2.Cl.Cl (stereo unspecified) | – | 23 | –
Cc1ccnc2c1/C(=N/N=C(N)N)CC(c1c(Cl)cccc1Cl)C2.Cl.Cl (stereo unspecified) | – | 23 | –
Cc1ccnc2c1/C(=N/N=C(N)N)CC(c1ccncc1)C2.Cl.Cl (stereo unspecified) | – | 25 | –
CC(C)c1ccc(C(=O)N=C(N)N)cc1S(C)(=O)=O [CARIPORIDE] | – | – | Inhibition (Rattus norvegicus [6]): 28%; IC50 [7]: 210 nM

The next lines start with results.

IC50 [2] [nM] | SMILES | Inhibition [5] [%] | further results
9 | CS(=O)(=O)O.CS(=O)(=O)O.Cc1ccnc2c1/C(=N/N=C(N)N)C[C@H](c1ccccc1Cl)C2 | – | Inhibition (Rattus norvegicus [1]): 44%
13 | CS(=O)(=O)O.CS(=O)(=O)O.Cc1ccc(F)cc1[C@H]1C/C(=N\N=C(N)N)c2c(C)ccnc2C1 | – | Inhibition (Rattus norvegicus [3]): 33%
7 | CS(=O)(=O)O.CS(=O)(=O)O.Cc1ccnc2c1/C(=N/N=C(N)N)C[C@H](c1cc(Cl)sc1Cl)C2 | – | Inhibition (Rattus norvegicus [4]): 43%
